Reference: ChEMBL document CHEMBL1143660, “Structure-activity relationship studies of a series of novel delta-lactam-based histone deacetylase inhibitors” (J Med Chem, 2007)
Activity calls are given as the source filed them. No cut-off for these calls is given here.

Legend:
Histone deacetylase = assay: Inhibition of HDAC in HeLa cells by fluorescent activity assay; type: cell-based, Homo sapiens
RAW264.7 [1] = assay: Inhibition of LPS-stimulated TNFalpha production in RAW264.7 cells after 24 hrs by ELISA; type: functional, cell-based; settings: Mus musculus, RAW264.7, 24 h
RAW264.7 [2] = assay: Inhibition of LPS-stimulated NO production in RAW264.7 cells after 24 hrs […]; type: functional, cell-based; settings: Mus musculus, RAW264.7, 24 h
Method in brief: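 RAW264.7 murine macrophages stimulated with LPS and treated with inhibitor at 0.1 to 10 µM; suppression of NO production measured and IC50 calculated; values are means of at least three experiments.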

HCT-15 = assay: Growth inhibition of HCT15 cells by SRB assay; type: functional, Homo sapiens
MDA-MB-231 [3] = assay: Growth inhibition of human MDA-MB-231 cells by SRB assay; type: functional
PC-3 = assay: Growth inhibition of PC3 cells by SRB assay; type: functional; settings: Homo sapiens
ACHN = assay: Growth inhibition of ACHN cells by SRB assay; type: functional; settings: Homo sapiens
NCI-H23 = assay: Growth inhibition of NCI-H23 cells by SRB assay; type: functional; settings: Homo sapiens
MDA-MB-231 [4] = assay: Inhibition of tumor growth in MDA-MB-231 cells xenografted BALA/c nude mouse at 30 mg/kg, ip; type: functional, Homo sapiens; settings: MDA-MB-231, ip, route intraperitoneal
LOX IMVI = assay: Growth inhibition of LOX-IMVI cells by SRB assay; type: functional; settings: Homo sapiens

SMILES | IC50 (Histone deacetylase) [µM] | IC50 (RAW264.7 [1]) [µM] | IC50 (RAW264.7 [2]) [µM] | GI50 (MDA-MB-231 [3]; Homo sapiens, MDA-MB-231) [µM] | further results
O=C(CCCCCCC(=O)Nc1ccccc1)NO [VORINOSTAT] | – | – | – | – | GI50 (HCT-15): 0.82 µM; GI50 (MDA-MB-231 [3]): 0.66 µM
O=C(CCC1=CCCN(CCCCc2ccccc2)C1=O)NO | 0.13 | 1.3 | 1.8 | 1.5 | GI50 (HCT-15; Homo sapiens, HCT-15): 5.37 µM; GI50 (PC-3): 1.32 µM; GI50 (ACHN): 2.5 µM; GI50 (NCI-H23): 5.14 µM; inhibition in vivo at 30 mg/kg (MDA-MB-231 [4]): 51%
O=C(CCC1=CCCN(CCCc2ccccc2)C1=O)NO | 0.27 | 1.1 | 2.71 | 0.5 | GI50 (HCT-15; Homo sapiens, HCT-15): 4.99 µM; GI50 (LOX IMVI): 3.34 µM; GI50 (PC-3): 5.04 µM; GI50 (ACHN): 1.17 µM; GI50 (NCI-H23): 3.79 µM
COc1ccc(CN2CCC=C(CCC(=O)NO)C2=O)c(OC)c1 | – | 5.06 | 5.2 | 2.67 | IC50 (Histone deacetylase; read-out: IC50): 0.5 µM; GI50 (HCT-15; Homo sapiens, HCT-15): 7.98 µM; GI50 (LOX IMVI): 6.63 µM; GI50 (PC-3): 4.55 µM; GI50 (ACHN): 9.58 µM
O=C(CCC1=CCCN(Cc2ccccc2)C1=O)NO | – | 3.31 | 3.09 | 4.26 | IC50 (Histone deacetylase; read-out: IC50): 0.67 µM; Activity (HCT-15; Homo sapiens): inactive
O=C(CCCC1=CCCN(CCc2ccccc2)C1=O)NO | > 10 | > 10 | > 10 | – | –
O=C(CCC1=CCCN(CCc2ccccc2)C1=O)NO | – | 1.9 | 4.27 | 1.62 | IC50 (Histone deacetylase; read-out: IC50): 0.35 µM; GI50 (HCT-15; Homo sapiens, HCT-15): 8.16 µM; GI50 (LOX IMVI): 5.84 µM; GI50 (PC-3): 8.58 µM; GI50 (ACHN): 7.76 µM

Continued, in another order:

IC50 (Histone deacetylase) [µM] | IC50 (RAW264.7 [1]) [µM] | IC50 (RAW264.7 [2]) [µM] | SMILES | GI50 (MDA-MB-231 [3]; Homo sapiens, MDA-MB-231) [µM] | further results
> 10 | > 10 | > 10 | O=C(CC1=CCCN(Cc2ccccc2)C1=O)NO | – | –
> 10 | > 10 | > 10 | CN1CCC=C(CCC(=O)NO)C1=O | – | –
– | 11 | > 10 | C=CCN1CCC=C(CCC(=O)NO)C1=O | – | IC50 (Histone deacetylase; read-out: IC50): 4.27 µM
> 10 | > 10 | > 10 | O=C(CC1=CCCN(CCCCc2ccccc2)C1=O)NO | – | –
> 10 | > 10 | > 10 | O=C(CC1=CCCN(CCCc2ccccc2)C1=O)NO | – | –
> 10 | > 10 | 6.74 | O=C(CCCC1=CCCN(CCCCc2ccccc2)C1=O)NO | – | –
> 10 | > 10 | > 10 | O=C(CC1=CCCN(CCc2ccccc2)C1=O)NO | – | –
3.21 | > 10 | 6.57 | O=C(CCCC1=CCCN(CCCc2ccccc2)C1=O)NO | – | –
